Measured values from ChEMBL document CHEMBL1153389, “Identification of novel antibacterial peptides by chemoinformatics and machine learning” (2009).

Tests used:
Assay type in all cases: functional
[1] = tested on: Pseudomonas aeruginosa; test: Antimicrobial activity against Pseudomonas aeruginosa H103 after overnight incubation by broth microdilution method
In short: (§1)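 Modified broth microdilution. Peptides are serially diluted in 0.01% acetic acid with 0.2% BSA at 10-fold the final concentration, then added to MH medium in polypropylene plates. Bacteria from an overnight culture are added to a final (2-7) × 10^5 CFU/mL. Plates are incubated overnight at 37 °C. MIC is the lowest concentration with no visible growth.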

[2] = tested on: Escherichia coli; test: Antimicrobial activity against extended-spectrum beta-lactamase producing Escherichia coli 64771 after overnight incubation by broth microdilution method; in short: as §1
[3] = tested on: Staphylococcus aureus; test: Antimicrobial activity against methicillin-resistant Staphylococcus aureus C623 after overnight incubation by broth microdilution method
In short: (§2)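 Modified broth microdilution in polypropylene 96-well plates with Mueller-Hinton (MH) medium. Bulk-synthesized peptides were serially diluted at 10-fold final strength in 0.01% acetic acid with 0.2% BSA, then added 1:10 to MH. Inoculum came from an overnight culture at a final (2-7) × 10^5 CFU/mL. Plates were incubated overnight at 37 °C. MIC was the lowest concentration with no visible growth.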

[4] = tested on: Pseudomonas aeruginosa; test: Antimicrobial activity against Pseudomonas aeruginosa H1030 after overnight incubation by broth microdilution method; in short: as §2
[5] = tested on: Pseudomonas aeruginosa; test: Antimicrobial activity against Pseudomonas aeruginosa LES400 after overnight incubation by broth microdilution method; in short: as §2
[6] = tested on: Enterococcus faecium; test: Antimicrobial activity against vancomycin-resistant Enterococcus faecium t62764(VanB) isolate after overnight incubation by broth microdilution method; in short: as §2
[7] = tested on: Pseudomonas aeruginosa; test: Antimicrobial activity against Pseudomonas aeruginosa H1027 after overnight incubation by broth microdilution method; in short: as §1
[8] = tested on: Pseudomonas aeruginosa; test: Antimicrobial activity against multidrug-resistant Pseudomonas aeruginosa Brazil 198 isolate after overnight incubation by broth microdilution method; in short: as §2
[9] = tested on: Enterobacter cloacae; test: Antimicrobial activity against class C chromosomal beta lactamase expressing Enterobacter cloacae 218R after overnight incubation by broth microdilution method; in short: as §1
[10] = tested on: Enterococcus faecalis; test: Antimicrobial activity against Enterococcus faecalis ATCC 29212 after overnight incubation by broth microdilution method; in short: as §1
[11] = tested on: Staphylococcus aureus; test: Antimicrobial activity against Staphylococcus aureus ATCC 25923 after overnight incubation by broth microdilution method; in short: as §2
[12] = tested on: Enterococcus faecium; test: Antimicrobial activity against vancomycin-resistant Enterococcus faecium mic80(VanA) isolate after overnight incubation by broth microdilution method; in short: as §2
[13] = tested on: Klebsiella pneumoniae; test: Antimicrobial activity against extended-spectrum beta-lactamase-resistant Klebsiella pneumoniae 61962 after overnight incubation by broth microdilution method; in short: as §2
[14] = tested on: Klebsiella pneumoniae; test: Antimicrobial activity against extended-spectrum beta-lactamase-resistant Klebsiella pneumoniae 63575 after overnight incubation by broth microdilution method; in short: as §2
[15] = tested on: Stenotrophomonas maltophilia; test: Antimicrobial activity against Pseudomonas maltophilia ATCC 13637 after overnight incubation by broth microdilution method; in short: as §1
[16] = tested on: Pseudomonas aeruginosa; test: Antimicrobial activity against Pseudomonas aeruginosa H1001 expressing luciferase gene assessed as ratio antimicrobial IC50 for drug to Bac2A peptide by luminescence assay
In short: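 Peptides are made by SPOT synthesis on cellulose, cleaved, and the spots placed in plate wells. Overnight P. aeruginosa H1001 (fliC::luxCDABE) is diluted 1:500 in 100 mM Tris-HCl pH 7.3 with 20 mM glucose and added to the wells. After 30 min, serial dilutions (8 rows) are made. Luminescence is read at 4 h. IC50 is taken from a sigmoid fit and expressed relative to Bac2A run in the same series.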

[17] = tested on: Enterococcus faecalis; test: Antimicrobial activity against vancomycin-resistant Enterococcus faecalis w6190(VanA) isolate after overnight incubation by broth microdilution method; in short: as §2
[18] = tested on: Escherichia coli; test: Antimicrobial activity against extended-spectrum beta-lactamase producing Escherichia coli 63103 after overnight incubation by broth microdilution method; in short: as §1
[19] = tested on: Enterococcus faecalis; test: Antimicrobial activity against vancomycin-resistant Enterococcus faecalis f43559 (VanB) isolate after overnight incubation by broth microdilution method; in short: as §2
[20] = tested on: Pseudomonas aeruginosa; test: Antimicrobial activity against multidrug-resistant Pseudomonas aeruginosa Brazil 213 isolate after overnight incubation by broth microdilution method; in short: as §2
[21] = tested on: Pseudomonas aeruginosa; test: Antimicrobial activity against multidrug-resistant Pseudomonas aeruginosa Brazil 9 isolate after overnight incubation by broth microdilution method; in short: as §2

Substance	MIC [1] [µM]	MIC [2] [µM]	MIC [3] [µM]	MIC [4] [µM]	MIC [5] [µM]	MIC [6] [µM]	MIC [7] [µM]	MIC [8] [µM]	MIC [9] [µM]	MIC [10] [µM]	MIC [11] [µM]	MIC [12] [µM]	MIC [13] [µM]	MIC [14] [µM]	MIC [15] [µM]	Ratio IC50 [16]	MIC [17] [µM]	MIC [18] [µM]	MIC [19] [µM]	MIC [20] [µM]	also measured
H-AVWKFVKRV-OH	240	120	240	> 240	240	120	120	240	> 240	> 240	240	120	> 240	> 240	60	8.18	> 240	240	> 240		
H-FRRWWKWFK-OH	1.5	6.1	3	24	5.9	6.1	1.5	3	24	24	1.5	6.1	97	24	0.8	0.12	195	12	97	5.9	MIC [21]: 12 µM
H-IWWKWRRWV-OH	6	6	3	48	12	3	6	12	6	24	3	6	96	12	1.5	0.29	48	24	48	48	MIC [21]: 48 µM
H-KIWWWWRKR-OH	5.9	5.9	5.9	12	47	1.5	5.9	24	94	24	5.9	5.9	189	47	3	0.13	94	12	94	47	MIC [21]: 47 µM
H-KWKIFRRWW-OH	12	12	3.1	48	12	6.1	3.1	24	6	24	3.1	24	194	97	1.5	0.16	97	24	97	48	MIC [21]: 24 µM
H-LRWWWIKRI-OH	13	13	6.3	25	25	1.5	6.3	25	50	13	6.3	6.3	201	50	3.2	0.33	50	25	25	50	MIC [21]: 50 µM
H-RKRLKWWIY-OH	25	6.3	6.3	50	50	3.2	6.3	50	13	50	6.3	13	> 202	50	3.2	0.18	> 202	6.3	202	50	MIC [21]: 50 µM
H-RKWIWRWFL-OH	6.1	1.5	3.1	3.1	6.1	3.1	1.5	3.1	3	6.1	3.1	3.1	3.1	3.1	1.5	0.15	24	1.5	24	6.1	MIC [21]: 12 µM
H-RLARIVVIRVAR-OH	48	24	24	95	95	3	12	95	24	12	24	12	192	192	3		48	24	48	192	MIC [21]: 192 µM
H-RRFKFIRWW-OH	6.1	12	6.1	49	12	6.1	3.1	49	12	12	6.1	6.1	98	49	0.8	0.24	98	12	49	49	MIC [21]: 24 µM
H-RWRRWKWWL-OH	2.9	2.9	2.9	12	5.8	1.4	0.3	12	5.8	23	2.9	5.7	46	11	0.7	0.08	92	5.7	92	23	MIC [21]: 12 µM
H-WKKWWKRRW-OH	23	2.9	2.9	46	46	5.8	5.8	46	23	93	1.4	12	186	46	1.4	0.19	> 186	23	> 186	93	MIC [21]: 46 µM
H-WKRWWKKWR-OH	23	2.9	5.8	46	23	5.8	5.8	46	93	93	5.8	23	186	46	1.4	0.2	> 186	23	> 186	93	MIC [21]: 46 µM
H-WRWWKIWKR-OH	5.9	5.9	3	47	12	1.5	1.5	24	12	24	3	5.9	94	24	0.8	0.14	94	5.9	94	47	MIC [21]: 24 µM
